Assay outcomes deposited in PubChem BioAssay by Sanford-Burnham Center for Chemical Genomics.
Diaphorase act = activates diaphorase or chemically reduces, flagging diaphorase assay artifacts; Diaphorase/resazurin coupled assay, resorufin fluorescence, 16 min; hits give high values; 1 = vehicle wells, 0 = NADH-free wells; activation factor at 20 µM; 190,000 compounds, 0.005% hits;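 active = diaphorase activity raised at least twofold by the compound at 20 µM; inactive = activation factor below 2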
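Measured by – red resorufin fluorescence at 544/590 nm excitation/emission · Test system – Clostridium kluyveri diaphorase, purified enzyme · Incubation – reaction time 16 min, room temperature · Buffer or medium – 50 mM HEPES pH 7.4 with 4.542 mM MgCl2, 0.005% Tween 20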
G6PDH CS = L. mesenteroides G6PDH inhibition counter-screen; inhibition, % at 5 µM; 200,000 compounds, 0.12% hits; Purified L. mesenteroides G6PDH, diaphorase/resazurin coupled fluorescence, 45 min; in the data active = inhibition above about 50%
HKDC1 inh = inhibitors of human hexokinase HKDC1; 340,000 compounds, 0.16% hits; Q2TB90; AID 493160; inhibition, % at 20 µM; recombinant HKDC1, G6PDH/diaphorase resazurin coupled fluorescence;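 active = inhibition above about 35% when tested at 20 µM, limit read from the data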;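 note: plate controls were DMSO wells with enzyme for no effect and DMSO wells lacking enzyme for full effect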
Target sequence (Q2TB90 whole entry, looked up): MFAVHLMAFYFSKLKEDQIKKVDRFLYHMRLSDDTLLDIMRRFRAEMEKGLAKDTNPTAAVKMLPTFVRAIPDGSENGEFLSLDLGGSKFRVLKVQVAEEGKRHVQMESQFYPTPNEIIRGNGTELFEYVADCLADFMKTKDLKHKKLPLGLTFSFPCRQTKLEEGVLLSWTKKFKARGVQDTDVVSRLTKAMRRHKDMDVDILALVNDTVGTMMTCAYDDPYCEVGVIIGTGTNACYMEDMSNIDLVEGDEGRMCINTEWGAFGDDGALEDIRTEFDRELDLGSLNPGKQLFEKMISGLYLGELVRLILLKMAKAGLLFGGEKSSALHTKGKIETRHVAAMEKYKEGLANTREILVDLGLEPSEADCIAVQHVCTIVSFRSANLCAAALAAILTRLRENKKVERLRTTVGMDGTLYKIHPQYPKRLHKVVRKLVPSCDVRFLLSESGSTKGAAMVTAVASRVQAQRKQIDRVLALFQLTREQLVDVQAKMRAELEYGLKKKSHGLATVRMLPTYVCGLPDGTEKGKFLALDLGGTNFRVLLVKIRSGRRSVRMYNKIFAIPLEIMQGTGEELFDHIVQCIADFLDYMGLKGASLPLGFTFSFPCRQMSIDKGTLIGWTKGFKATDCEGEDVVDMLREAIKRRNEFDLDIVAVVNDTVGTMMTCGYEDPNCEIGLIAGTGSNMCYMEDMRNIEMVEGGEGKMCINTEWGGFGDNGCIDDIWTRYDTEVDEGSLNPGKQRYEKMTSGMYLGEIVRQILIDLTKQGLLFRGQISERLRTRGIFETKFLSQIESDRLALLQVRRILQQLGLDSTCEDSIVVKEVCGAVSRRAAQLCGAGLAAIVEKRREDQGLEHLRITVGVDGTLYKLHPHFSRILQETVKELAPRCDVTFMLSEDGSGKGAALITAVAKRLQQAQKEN
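Test system: HK5 enzyme. Quantity: 5 µg/mL HK5 final. Reagent: glucose and ATP substrates. Schedule: 90 min reaction incubation at room temperature, dark. Technique: resazurin-to-resorufin fluorescence via G6PDH and diaphorase coupling, 525/613 nm. Control set: DMSO wells with and without enzyme mix.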
PfG6PD inh = PfG6PD (Plasmodium falciparum) enzyme inhibition; PfGluPho enzyme, NADPH resazurin-diaphorase fluorescence; inhibition, % at 20 µM; 350,000 compounds, 0.78% hits; AID 504690;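 active = inhibition reaching at least a set limit at 20 µM in the primary screen, cut at about 59% in these data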;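 note: 0% = DMSO wells with substrate and 100% = DMSO wells lacking glucose-6-phosphate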
Diaphorase inh = diaphorase inhibition or chemical oxidation counter-screen. diaphorase resazurin-to-resorufin fluorescence, NADH, 16 min; bacterial (C. kluyveri) enzyme, not human. inhibition, % at 20 µM. 190,000 compounds, 0.69% hits. AID 1217;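 active = primary screen inhibition at 20 µM above a set limit, cut at about 50% in these data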;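 note: plate controls were DMSO with full reaction for no effect and wells lacking NADH for full effect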
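Test system: bacterial diaphorase enzyme (C. kluyveri); Quantity: 0.14 U/mL diaphorase, enzyme working solution; Times: reaction incubation of 16 min at room temperature; Measured by: fluorescence of resorufin formed from resazurin, Ex 544/Em 590 nm; Benchmarks: positive control minus NADH, DMSO neutral control.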
* = called active by the depositor; . = no result given. In the library only some 1.2% were active in any assay of this set; here they are far more common.

SMILES	Diaphorase act	G6PDH CS	HKDC1 inh	PfG6PD inh	Diaphorase inh
CCOC(=O)c1ccc2c(c1)C1C=CCC1C(C(=O)O)N2 (configuration not stated)	0.4	0	.	.	62*
Clc1ccc(-c2nc3ccccn3c2CN2CCCCC2)cc1	0.9	0	-4	-5	8
Clc1ccccc1C1Nc2cccc3cccc(c23)N1	.	.	11	21	.
O=C(Nc1ccccc1C(=O)O)c1ccc(CN2C(=O)c3ccccc3C2=O)cc1	.	.	3	-43	.
Cc1ccsc1C1Nc2ccc3ncccc3c2C2=C1C(=O)CC(C)(C)C2 (configuration not stated)	0.5	14	1	45	53*
O[C@H]1C[C@H](c2ccccc2)N(Cc2cccs2)C[C@@H]1n1cc(-c2ccc(F)cc2)nn1	.	.	.	26	.
Cc1ccc(C(=O)NCCS(=O)(=O)N2CCN(c3ccccc3F)CC2)cc1[N+](=O)[O-]	.	.	-1	-5	.
Brc1c(NC2=NCCN2)ccc2nccnc12	0.4	26	.	.	59*
CCOC(=O)c1c(C)oc2c1c(C=NCCO)c(O)c1ccccc12	0.2	57*	22	58	82*
O=C(CN1CCCCCC1)Nc1ccc(F)c(F)c1F	1	5	-1	-13	3
COCCOC(=O)C1=C(C)NC2(O)c3ccccc3C(=O)C12O (configuration not stated)	0.3	6	-14	11	74*
Fc1ccc(NC(=S)Nc2ccc3nccnc3c2)cc1	0.4	37	19	52	64*
Cc1cccc(NC(=O)c2nc[nH]c2C(=O)N[C@@H](C)CO)c1	.	.	.	-9	.
CCOC(=O)Cn1c(=S)[nH]c2c(oc3ccc(Cl)cc32)c1=O	0.6	-6	2	-18	44
COCc1cc(C)c(C#N)c(=S)[nH]1	0.7	6	7	70*	32
COc1cc(CN2CCN(c3ccccc3F)CC2)cc(OC)c1O	0.6	54*	0	-9	40
CCN(CC)C(=O)C1=C(C)N(Cc2ccccc2)C(=O)C(CC(=O)NCc2cccc3ccccc23)C1 (configuration not stated)	.	.	.	-1	.
COc1ccc(NC(=O)Nc2ccc(O)c3ccccc23)cc1	.	.	24	72*	.
CCCCCCn1c(SCC(=O)OC)nc2c1c(=O)[nH]c(=O)n2C	0.9	-10	-17	78*	15
CCOC(=O)c1nn(-c2ccccc2)c(=O)c2c(N)scc12	0.6	46	15	59	36
Cc1ccc(S(=O)(=O)/N=C2\C=C(Nc3ccc(O)cc3)C(=O)c3ccccc32)cc1	.	.	34	111*	.
O=C(CN1CC(=O)Oc2ccccc21)OCC(=O)c1ccc(F)cc1	0.5	28	4	-21	51*
CCC1=C(Nc2ccccc2)COC1=O	.	.	.	3	.
O=C(c1ccccc1)c1coc2c1C(=O)c1ccccc1C2=O	1.2	53*	-2	-9	-16
COc1ccc(C(=O)CNc2ccc3ccccc3c2)cc1	0.4	24	9	13	63*
SMILES	Diaphorase act	G6PDH CS	HKDC1 inh	PfG6PD inh	Diaphorase inh
COc1ccc2ccccc2c1C(=O)/C=C\c1ccoc1	0.5	8	15	26	52*
O=C(CSc1ccc2nnc(-c3ccc(F)cc3)n2n1)N1CCCc2ccccc21	0.4	-1	-3	-15	59*
COc1ccc(C(CNC(=O)COc2ccc(Cl)cc2C)N2CCCCC2)cc1 (configuration not stated)	.	.	-2	16	.
CC1(C)CC(=O)C=C(c2ccc(COC(=O)C(c3ccccc3)c3ccccc3)cc2)C1=O	.	.	.	12	.
N=C1/C(=C/c2ccc(-c3cccc(C(=O)O)c3)o2)C(=O)N=C2SC=C(c3ccccc3)N12	0.5	2	20	-15	54*
Cc1ccc([N+](=O)[O-])cc1-c1[nH]c(-c2ccc(O)c(O)c2)nc1-c1ccccc1	0.4	7	7	8	64*
CC[n+]1c(/C=C2/C=C(C)CC(C)(C)C2)sc2ccc(OC)cc21	1	13	1	45	0
CCOC(=O)c1sc(N/N=C/c2cccc(C)c2)nc1C	0.8	-3	-5	-2	18
Cc1noc(C)c1S(=O)(=O)Nc1ccc2c(c1)C(=O)N([C@@H](C)CO)C[C@H](C)[C@@H](CN(C)Cc1ccc(C(F)(F)F)cc1)OCCCC[C@H](C)O2	.	.	.	33	.
CCOC(=O)Cc1csc(NC(=O)c2cc3c(s2)CCCC3)n1	0.9	-3	2	6	10
O=C(CN1CCN(c2ccc(Cl)cc2)CC1)NCc1ccccc1	0.1	2	-4	-9	86*
Cc1cccc(/C=N/Nc2cc(N3CCOCC3)nc(N3CCOCC3)n2)c1	0.3	30	8	21	72*
COc1cc2c(cc1OC)CN(Cc1cc(OC)c(O)c(OC)c1)CC2	0.7	53*	1	14	26
O[C@@H]1C[C@H](c2ccc(Cl)cc2)N(Cc2cccs2)C[C@H]1n1cc(C2CC2)nn1	.	.	.	12	.
O=C(COC(=O)CCc1ccccc1)NC12CC3CC(CC(C3)C1)C2	0.3	3	-1	0	71*
Cc1c(-c2ccc(OCCN3CCOCC3)cc2)c(=O)oc2ccc3ccccc3c12	.	.	.	16	.
Cc1ccc(-n2cccc2/C=C2\C(=N)N3N=C(c4ccco4)SC3=NC2=O)cc1	0.4	-2	14	-23	56*
O=C(CN1CCN(c2ccccc2)CC1)N1CCc2ccccc21	.	.	-6	3	.
CCCn1c(N)c(C(=O)CSc2ncn[nH]2)c(=O)n(C)c1=O	.	.	-5	-2	.
COc1cc(CN2CCC(C(=O)N3CCN(c4ccccc4F)CC3)CC2)cc(OC)c1O	0.7	54*	-1	0	32
CC(=O)Nc1ccc(C(=O)OCC(=O)N(Cc2ccccc2)C(C)(C)C)cc1	0.5	0	-8	-4	54*
CSc1nc(NCc2ccco2)c2sc3nc(C(C)C)c4c(c3c2n1)CC(C)(C)OC4	0.1	5	-6	0	86*
C[C@H](NC(=O)c1[nH]cnc1C(=O)Nc1ccccc1F)c1ccccc1	.	.	.	12	.
CC(=O)Nc1ccc(S(=O)(=O)Oc2ccc3c(c2)C(C)=CC(C)(C)N3)cc1	0.7	12	.	.	27
CC(C)CCSc1cc(NCCO)c([N+](=O)[O-])c2nonc12	0.2	12	8	32	80*
CC1(OC(=O)CCc2ccccc2)C(=O)C=C2C=C(c3ccc(C#N)cc3)N(Cc3ccco3)C=C2C1=O (configuration not stated)	.	.	19	37	.
COc1ccc(CCCC(=O)N/N=C/c2ccc(C)cc2)cc1	1	2	1	33	5
